Assay [1] is described as follows: Binding affinity towards Opioid receptor delta 1 from guinea pig brain using [3H]naltrindole as radioligand.
Assay [2] has as its target T1, Kappa-type opioid receptor (Homo sapiens, UniProt P41145). The experiment in a line: (§1) Incorporation of [35S]GTP-gamma-S, into CHO membranes expressing human Opioid receptor kappa 1. It counts as functional.
Assay [3] concerns the target Kappa-type opioid receptor (Cavia porcellus) (UniProt P41144). Briefly: Ratio of binding affinity of Opioid receptor kappa 1 to Opioid receptor mu 1 to Opioid receptor delta 1; kappa:mu:delta = 47:26:1.
Assay [4] addresses T1, Kappa-type opioid receptor. The assay is described as §1. It counts as functional. The source holds these as a separate data set.
For assay [5], the target named is Kappa-type opioid receptor (Cavia porcellus, UniProt P41144). The experiment in a line: Binding affinity towards Opioid receptor kappa 1 from guinea pig brain using [3H]U-69593 as radioligand. The method, boiled down: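 Uses 1 nM [3H]U69,593 with guinea pig brain membrane protein (500 µg), 12 concentrations, 50 mM Tris-HCl pH 7.5, 60 min at 25 °C. Nonspecific binding with 10 µM naloxone. Filters pre-soaked in 0.1% polyethylenimine; bound label counted.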
Kappa-type opioid receptor (Cavia porcellus, UniProt P41144), sequence (P41144 whole entry): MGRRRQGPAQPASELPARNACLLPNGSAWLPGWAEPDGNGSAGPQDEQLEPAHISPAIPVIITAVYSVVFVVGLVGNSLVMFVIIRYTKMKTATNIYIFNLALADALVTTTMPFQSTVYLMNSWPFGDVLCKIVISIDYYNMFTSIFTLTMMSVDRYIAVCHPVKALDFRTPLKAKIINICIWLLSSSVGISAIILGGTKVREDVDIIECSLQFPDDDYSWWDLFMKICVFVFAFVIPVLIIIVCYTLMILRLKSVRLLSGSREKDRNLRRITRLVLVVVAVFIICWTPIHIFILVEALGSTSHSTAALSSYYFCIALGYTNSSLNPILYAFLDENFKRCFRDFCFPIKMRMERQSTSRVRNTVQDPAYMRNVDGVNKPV

The target of assay [6] is Mu-type opioid receptor (Cavia porcellus, UniProt P97266). The experiment in a line: Binding affinity towards Opioid receptor mu 1 from guinea pig brain using [3H]DAMGO as radioligand.
Mu-type opioid receptor (Cavia porcellus, UniProt P97266), sequence (P97266 whole entry): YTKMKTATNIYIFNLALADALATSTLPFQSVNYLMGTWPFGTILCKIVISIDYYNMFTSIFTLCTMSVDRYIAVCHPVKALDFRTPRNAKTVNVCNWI
In assay [7] the target is Kappa-type opioid receptor (Cavia porcellus) (UniProt P41144). Briefly: Ratio of binding affinity of Opioid receptor kappa 1 to Opioid receptor mu 1 to Opioid receptor delta 1; kappa:mu:delta = 11:7:1.
Kappa-type opioid receptor (Cavia porcellus), sequence (P41144 whole entry): as the sequence (P41144 whole entry) above
The target is the same in assay [8]. Briefly: Ratio of binding affinity of Opioid receptor kappa 1 to Opioid receptor mu 1 to Opioid receptor delta 1; kappa:mu:delta = 16:14:1.
Assay [9] deals with T2, Mu-type opioid receptor (Homo sapiens, UniProt P35372). Briefly: Incorporation of [35S]- GTPgammaS into CHO membranes expressing human Opioid receptor mu 1.
T2 sequence (P35372 whole entry): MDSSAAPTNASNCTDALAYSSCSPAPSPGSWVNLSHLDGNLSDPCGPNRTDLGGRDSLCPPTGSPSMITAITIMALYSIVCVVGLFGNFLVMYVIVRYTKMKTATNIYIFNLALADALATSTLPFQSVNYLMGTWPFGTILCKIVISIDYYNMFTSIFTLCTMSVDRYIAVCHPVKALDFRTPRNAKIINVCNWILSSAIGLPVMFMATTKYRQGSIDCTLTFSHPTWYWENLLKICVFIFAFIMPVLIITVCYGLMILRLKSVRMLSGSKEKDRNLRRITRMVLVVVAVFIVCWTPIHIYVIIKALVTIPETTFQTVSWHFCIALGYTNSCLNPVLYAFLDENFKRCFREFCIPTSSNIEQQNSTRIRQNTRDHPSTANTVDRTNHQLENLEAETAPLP
For assay [10], the target named is Kappa-type opioid receptor (Cavia porcellus) (UniProt P41144). Briefly: Ratio of binding affinity of Opioid receptor kappa 1 to Opioid receptor mu 1 to Opioid receptor delta 1; kappa:mu:delta = 29:18:1.
For assay [11] the target is unchanged. The experiment in a line: Ratio of binding affinity of Opioid receptor kappa 1 to Opioid receptor mu 1 to Opioid receptor delta 1; kappa:mu:delta = 1:1:1.
Assay [12] addresses T2, Mu-type opioid receptor. The experiment in a line: Incorporation of [35S]GTP-gamma-S, into CHO membranes expressing human Opioid receptor mu 1. It counts as functional.
Assay [13] deals with Kappa-type opioid receptor (Cavia porcellus) (UniProt P41144). The experiment in a line: Ratio of binding affinity of Opioid receptor kappa 1 to Opioid receptor mu 1 to Opioid receptor delta 1; kappa:mu:delta = 28:12:1.
The target is the same in assay [14]. The experiment in a line: Ratio of binding affinity of Opioid receptor kappa 1 to Opioid receptor mu 1 to Opioid receptor delta 1; kappa:mu:delta = 150:7:1.
For assay [15] the target is unchanged. The experiment in a line: Ratio of binding affinity of Opioid receptor kappa 1 to Opioid receptor mu 1 to Opioid receptor delta 1; kappa:mu:delta = 9:5:1.
Assay [16] shares this target. Briefly: Ratio of binding affinity of Opioid receptor kappa 1 to Opioid receptor mu 1 to Opioid receptor delta 1; kappa:mu:delta = 5:4:1.

The values below come from ChEMBL document CHEMBL1145777 (J Med Chem, 2003).

T1 sequence (P41145 whole entry): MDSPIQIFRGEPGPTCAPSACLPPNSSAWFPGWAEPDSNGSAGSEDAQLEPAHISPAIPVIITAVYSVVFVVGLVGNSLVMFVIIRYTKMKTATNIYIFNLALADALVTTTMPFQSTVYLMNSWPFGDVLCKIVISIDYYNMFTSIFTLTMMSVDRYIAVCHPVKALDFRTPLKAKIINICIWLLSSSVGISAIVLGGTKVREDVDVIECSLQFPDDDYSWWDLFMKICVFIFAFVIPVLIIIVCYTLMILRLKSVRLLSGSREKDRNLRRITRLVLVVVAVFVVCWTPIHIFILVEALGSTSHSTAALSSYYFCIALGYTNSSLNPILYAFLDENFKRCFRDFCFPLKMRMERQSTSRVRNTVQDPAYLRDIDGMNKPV

As for `CNc1ccc2c(c1)[C@@]1(C)CCN(CC3CC3)C(C2)[C@@H]1C`, in [1], the Ki amounted to 470 nM.

`C[C@H]1[C@H]2Cc3ccc(N)cc3[C@@]1(C)CCN2C[C@@H]1CCCO1` came in with an EC50 in assay [2] of 70 nM. In addition, in assay [3], the Ratio worked out at 47. This molecule displayed an Emax in assay [4] of 330%. Further, the Ki was found to be 7.8 nM in assay [5] and 14 nM in [6].

As for `COc1ccc(CNc2ccc3c(c2)[C@@]2(C)CCN(CC4CC4)C(C3)[C@@H]2C)cc1`, the figures for the Ki in assay [5] and in assay [6] were 71 nM and 7.8 nM, respectively.

Regarding `C[C@H]1[C@H]2Cc3ccc(O)cc3[C@@]1(C)CCN2C[C@@H]1CCCO1`, in assay [2], the EC50 worked out at 4 nM. Further, the Emax in assay [4] amounted to 70%. For the same molecule, the Ki in [5] worked out at 0.073 nM; in assay [6] it was 0.17 nM.

For `Cc1ccc(Nc2ccc3c(c2)[C@@]2(C)CCN(CC4CC4)C(C3)[C@@H]2C)cc1`, the Ratio in assay [7] was 11. For the same molecule, the Ki in assay [5] amounted to 0.57 nM; in [6], 0.91 nM.

`C[C@H]1[C@H]2Cc3ccc(Nc4ccccc4)cc3[C@@]1(C)CCN2CC1CC1` (stereo in doubt; (+)12) had a Ki in [1] of 270 nM.

Regarding `C[C@H]1C2Cc3ccc(Nc4ccc(C(F)(F)F)cc4)cc3[C@@]1(C)CCN2CC1CC1`, the Ki came to 11 nM in [5] and 13 nM in assay [6]. In assay [8], the Ratio is 16.

On to `COc1cccc(Nc2ccc3c(c2)[C@@]2(C)CCN(CC4CC4)C(C3)[C@@H]2C)c1`, for which the Ki in assay [5] came to 1 nM; in assay [6], 1.8 nM.

`CC[C@@]12CCN(CC3CC3)C(C(=O)c3ccc(O)cc31)[C@@H]2C` (single isomer, unassigned; (-)) [ETHYLKETOCYCLAZOCINE]: it took 5.5 nM to reach a half-maximal effect in assay [9] (EC50). Besides, in assay [6], the Ki was found to be 0.73 nM.

Turning to `COc1ccc(Nc2ccc3c(c2)[C@@]2(C)CCN(CC4CC4)C(C3)[C@@H]2C)cc1`, the Ratio in [10] stood at 29. The Ki in assay [5] was found to be 0.29 nM; in [6], 0.47 nM.

`C[C@H]1[C@H]2Cc3ccc(Nc4ccccc4)cc3[C@@]1(C)CCN2CC1CC1` [listing 1 of 2 here]: the values for the EC50 in assay [9] and in [2] were 15 nM and 3.8 nM, respectively.

Take `C[C@H]1C2Cc3ccc(N=C(c4ccccc4)c4ccccc4)cc3[C@@]1(C)CCN2CC1CC1`: the Ratio in [11] was found to be 1. Besides, the Ki in assay [5] is 170 nM; in assay [6] it was 360 nM.

In the case of `C[C@H]1[C@H]2Cc3ccc(Nc4ccccc4)cc3[C@@]1(C)CCN2CC1CC1` [listing 2 of 2 here], the Emax in assay [4] came out at 120%; in assay [12], 50%.

As to `CC[C@@]12CCN(CC3CC3)C(C(=O)c3ccc(N)cc31)[C@@H]2C` (stereo in doubt; 44) [listing 1 of 2 here], the EC50 in assay [9] is 62 nM; in assay [2], 4.4 nM. In addition, the Ki in assay [5] turned out to be 0.34 nM; in assay [6], 7.3 nM.

Take `C[C@H]1C2Cc3ccc(N4CCCC4)cc3[C@@]1(C)CCN2CC1CC1`: the affinity in assay [1], expressed as Ki, was 1800 nM.

Consider `C[C@H]1C2Cc3ccc(NCc4ccccc4)cc3[C@@]1(C)CCN2CC1CC1` (stereo in doubt; 25), for which, in assay [1], the Ki was 57 nM.

Take `CC[C@@]12CCN(CC3CC3)C(C(=O)c3ccc(O)cc31)[C@@H]2C` (single isomer, unassigned; (-)): the Emax in assay [4] amounted to 170%; in [12] it was 70%.

Regarding `C[C@H]1[C@H]2Cc3ccc(O)cc3[C@]1(C)CCN2CC1CC1` (stereo in doubt), the Emax in assay [4] is 90%.

On to `C[C@H]1[C@H]2Cc3ccc(Nc4ccccc4)cc3[C@@]1(C)CCN2CC1CC1` (stereo in doubt; 10) [listing 1 of 2 here], for which the Ratio in [7] is 11.

As to `C[C@H]1C2Cc3ccc(N4CCN(C)CC4)cc3[C@@]1(C)CCN2CC1CC1`, the Ratio in assay [13] worked out at 28. Further, in assay [1], the Ki is 250 nM.

The molecule `C[C@H]1C2Cc3ccc(NCc4ccccc4)cc3[C@@]1(C)CCN2CC1CC1` (single isomer, unassigned; (-)) came in with a Ki in [1] of 54 nM.

Consider `C[C@H]1C2Cc3ccc(Nc4ccncc4)cc3[C@@]1(C)CCN2CC1CC1`, for which the Ki came out at 2.9 nM in assay [5] and 18 nM in [6].

`C[C@H]1[C@H]2Cc3ccc(O)cc3[C@]1(C)CCN2CC1CC1` (stereo in doubt; (-)2) [CYCLAZOCINE] yielded an EC50 in [2] of 1.2 nM.

In the case of `C[C@H]1[C@H]2Cc3ccc(Nc4ccccc4)cc3[C@@]1(C)CCN2CC1CC1` (stereo in doubt; 10) [listing 2 of 2 here], in [1], the Ki is 9.4 nM.

On to `CC[C@@]12CCN(CC3CC3)C(C(=O)c3ccc(O)cc31)[C@@H]2C` (single isomer, unassigned; (+)) [ETHYLKETOCYCLAZOCINE], for which the Ki in assay [6] worked out at 320 nM.

On to `C[C@H]1C2Cc3ccc(Nc4cccnc4)cc3[C@@]1(C)CCN2CC1CC1`, for which the EC50 in assay [2] is 10 nM. The molecule further came in with an Emax in assay [4] of 90%. The Ki in [5] came out at 0.5 nM; in assay [6] it was 0.64 nM.

As for `C[C@H]1C2Cc3ccc(N(C)C)cc3[C@@]1(C)CCN2CC1CC1` (single isomer, unassigned; (-)), the Ki in assay [5] came to 18 nM; in [6], 46 nM.

In assay [1], `CCNc1ccc2c(c1)[C@@]1(C)CCN(CC3CC3)C(C2)[C@@H]1C` registered a Ki of 19 nM.

Consider `CC[C@@]12CCN(CC3CC3)C(C(=O)c3ccc(N)cc31)[C@@H]2C` (stereo in doubt; 44) [listing 2 of 2 here], for which the Ratio in assay [14] is 150. The Emax was found to be 100% in assay [4] and 60% in assay [12].

As for `C[C@H]1[C@H]2Cc3ccc(O)cc3[C@]1(C)CCN2CC1CC1` (stereo in doubt) [CYCLAZOCINE], the response in [2] was half-maximal at 1.6 nM (EC50).

As to `C[C@H]1C2Cc3ccc(N(C)C)cc3[C@@]1(C)CCN2CC1CC1` (single isomer, unassigned; (+)), the results for the Ki in assay [5] and in assay [6] were 3000 nM and 50000 nM, respectively.

Take `C[C@H]1C2Cc3ccc(N)cc3[C@@]1(C)CCN2CC1CC1`: affinity in [1] was put at a Ki of 110 nM.

As for `C[C@H]1C2C(=O)c3ccc(N)cc3[C@@]1(C)CCN2CC1CC1`, the EC50 in [9] stood at 180 nM; in [2], 9.7 nM. The results for the Emax in assay [4] and in [12] were 70% and 80%, respectively. Besides, the values for the Ki in [5] and in assay [6] were 0.8 nM and 3.6 nM, respectively.

As to `C[C@H]1C2Cc3ccc(NCc4ccc(Cl)cc4)cc3[C@@]1(C)CCN2CC1CC1`, the Ki in assay [5] came to 7.2 nM; in assay [6] it was 8.8 nM.

For the molecule `CC[C@@]12CCN(CC3CC3)C(C(=O)c3ccc(N)cc31)[C@@H]2C` (single isomer, unassigned; (-)), the values for the EC50 in assay [9] and in [2] were 92 nM and 2.8 nM, respectively. In addition, the inhibition constant (Ki) worked out at 1.1 nM in assay [5] and 2.7 nM in assay [6].

On to `C[C@H]1C2C(=O)c3ccc(O)cc3[C@@]1(C)CCN2CC1CC1`, for which the EC50 in [9] was found to be 21 nM; in assay [2] it was 3.3 nM. Moreover, the Emax in assay [4] turned out to be 80%; in assay [12], 40%. Also, in [5], the Ki worked out at 1 nM.

As to `C[C@H]1C2Cc3cc4c(cc3[C@@]1(C)CCN2CC1CC1)[nH]c1ccccc14`, affinity in assay [5] was put at a Ki of 9.6 nM.

On to `C[C@H]1C2Cc3ccc(Nc4ccccn4)cc3[C@@]1(C)CCN2CC1CC1`, for which the results for the Ki in assay [5] and in assay [6] were 9.2 nM and 4.2 nM, respectively.

As to `C[C@H]1[C@H]2Cc3ccc(O)cc3[C@]1(C)CCN2CC1CC1` (stereo in doubt; (-)2), the Emax turned out to be 100% in assay [4] and 50% in [12].

Regarding `CC[C@@]12CCN(CC3CC3)C(C(=O)c3ccc(N)cc31)[C@@H]2C` (single isomer, unassigned; (+)) [listing 1 of 2 here], the Ki was 91 nM in assay [5] and 17 nM in assay [6].

On to `CC[C@@]12CCN(CC3CC3)C(C(=O)c3ccc(N)cc31)[C@@H]2C` (single isomer, unassigned; (+)) [listing 2 of 2 here], for which the Ratio in assay [15] stood at 9.

`CC(C)Nc1ccc2c(c1)[C@@]1(C)CCN(CC3CC3)C(C2)[C@@H]1C` displayed a Ki in assay [1] of 460 nM.

As for `C[C@H]1C2Cc3ccc(N(C)C)cc3[C@@]1(C)CCN2CC1CC1` (stereo in doubt; 30), in assay [1], the affinity, expressed as Ki, was 1500 nM.

As for `CC[C@@]12CCN(CC3CC3)C(C(=O)c3ccc(Nc4ccccc4)cc31)[C@@H]2C`, the EC50 in assay [9] came out at 22 nM; in assay [2] it was 5.9 nM. In addition, the values for the Emax in assay [4] and in [12] were 110% and 70%, respectively. Further, the Ki in assay [5] is 2.2 nM; in assay [6] it was 10 nM.

`C[C@H]1[C@H]2Cc3ccc(N)cc3[C@@]1(C)CCN2CC1CC1`: the EC50 in [2] stood at 20 nM. In assay [4], this molecule had an Emax of 80%. Further, the Ki in assay [1] is 12 nM.

Consider `C[C@H]1C2Cc3ccc(N4CCOCC4)cc3[C@@]1(C)CCN2CC1CC1`, for which, in assay [16], the Ratio stood at 5. In assay [1], this molecule gave a Ki of 2800 nM.

Take `C[C@H]1[C@H]2Cc3ccc(Nc4ccccc4)cc3[C@@]1(C)CCN2C[C@@H]1CCCO1`: the Ki in assay [5] came to 2 nM; in assay [6], 2.8 nM.

As to `C[C@@H]1[C@@H]2Cc3ccc(N)cc3[C@]1(C)CCN2CC1CC1`, the figures for the Ki in assay [5] and in [6] were 506 nM and 780 nM, respectively.
